This test deals with Kelch-like ECH-associated protein 1 (Homo sapiens) (UniProt Q14145). Kind of test: competitive SPR blockade of Keap1/Nrf2 binding – biophysical, dry powder, orthogonal assay for Keap1-Nrf2 interaction inhibitor project, confirmation (AID 651876). To be noted: Keap1 Kelch binding to Nrf2 peptide, stronger effect = higher value. Put shortly: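 Material: Keap1 Kelch domain, biochemical; amount: 40 nM Kelch domain; probe or stimulus: biotinylated 16mer Nrf2 peptide captured on streptavidin CM5 surface; compound: two single doses per compound, 5 µM and 50 µM; timing: Kelch–compound preincubation at room temperature, SPR injection at 25 °C; technique: Double-referenced SPR association slopes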
Chain of Kelch-like ECH-associated protein 1 (Homo sapiens) (Q14145 whole entry, looked up, the tested form may be a part): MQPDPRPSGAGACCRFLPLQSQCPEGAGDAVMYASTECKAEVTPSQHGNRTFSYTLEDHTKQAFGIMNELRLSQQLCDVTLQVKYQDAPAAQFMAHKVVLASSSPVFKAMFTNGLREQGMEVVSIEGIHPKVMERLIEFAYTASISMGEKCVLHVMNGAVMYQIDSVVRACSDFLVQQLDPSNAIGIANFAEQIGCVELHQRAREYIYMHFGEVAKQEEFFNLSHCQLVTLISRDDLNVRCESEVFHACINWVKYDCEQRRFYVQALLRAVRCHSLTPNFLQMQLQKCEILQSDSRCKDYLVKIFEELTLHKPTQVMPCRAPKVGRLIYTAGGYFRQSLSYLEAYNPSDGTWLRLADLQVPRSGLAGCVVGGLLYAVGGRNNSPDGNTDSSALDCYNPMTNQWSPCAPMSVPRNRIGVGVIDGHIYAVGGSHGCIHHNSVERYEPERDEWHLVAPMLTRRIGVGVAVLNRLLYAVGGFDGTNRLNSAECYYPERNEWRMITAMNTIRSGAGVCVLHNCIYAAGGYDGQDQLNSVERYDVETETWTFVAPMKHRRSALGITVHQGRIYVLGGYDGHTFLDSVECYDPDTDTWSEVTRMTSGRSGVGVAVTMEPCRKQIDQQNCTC

Values joined by “and” are separate entries in the source; they are usually repeats but may differ in a detail not shown here. Identical values can stand only once. Active and inactive are the calls of the source.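 The calls were made as follows: active = inhibition above 20% at 50 µM; inactive = the rest.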

One may read the inhibition as the relative decrease from the control value, in per cent. As to `CCOC(=O)Cc1nc(NS(=O)(=O)c2c(C)cc(C)cc2C)c2ccccc2n1`, the inhibition (at 50 µM) was 4.3% (inactive) and the inhibition (inhibition, at 5 µM) was found to be 5.5%.
In the same order, the values of `CCOC(=O)C(C(=O)OCC)c1nc(NS(=O)(=O)c2c(C)cc(C)cc2C)c2ccccc2n1` are -2.5% (inactive) and -6%.
The like results for `O=C(Oc1cc(CN2C(=O)c3ccccc3C2=O)c2ccccc2[n+]1[O-])c1cccc(Cl)c1` were, in that order, 7.85% (inactive) and -2.91%.
The like results for `O=C(O)C1CCCCC1C(=O)NCC1c2ccccc2CCN1C(=O)Cc1ccccc1` (stereo not given) were, in that order, -4% (inactive) and 3.3%.
Turning to `O=C(O)C1CCCCC1C(=O)N1CCc2ccccc2C1CN1Cc2ccccc2C1=O` (stereo not given), the inhibition is 77.7% (at 50 µM) and 27.7% (inhibition, at 5 µM).
The like results for `O=C(O)[C@H]1C2C=CC(C2)[C@H]1C(=O)N1CCc2ccccc2C1CN1C(=O)c2ccccc2C1=O` (stereo not given in full) were, in that order, 42.4% and 4.9%.
In the same order, the values of `O=C(O)C1CCCCC1C(=O)Nc1ccccc1CN1C(=O)c2ccccc2C1=O` (stereo not given) are 5.5% (inactive) and 3.8%.
In the same order, the values of `O=C(O)[C@@H]1CCCN1C(=O)N1CCc2ccccc2[C@H]1CN1C(=O)c2ccccc2C1=O` are 30.3% and 1.7%.
On to `O=C(Cc1ccccc1)NC[C@@H]1c2ccccc2CCN1C(=O)[C@@H]1CCCC[C@@H]1C(=O)O`, for which the inhibition reads like this: (at 50 µM) 36.9%; (inhibition, at 5 µM) 7%.
Consider `Cc1ccc(S(=O)(=O)Nc2cc(C(C(=O)OC(C)C)C(=O)C(F)(F)F)c(O)c3ccccc23)c(C)c1` (stereo not given), for which the inhibition was 97% (at 50 µM) and 57.8% (inhibition, at 5 µM).
Turning to `CC(C)OC(=O)C(C(=O)C(F)(F)F)c1cc(NS(=O)(=O)c2ccccc2)c2ccccc2c1O` (stereo not given), the inhibition is, setting by setting: (at 50 µM) 59%; (inhibition, at 5 µM) 12.7%.
The like results for `O=C(O)C1CCCCC1C(=O)N1CCc2ccccc2[C@H]1C(=O)NC12CC3CC(CC(C3)C1)C2` (stereo not given in full) were, in that order, -0.6% (inactive) and -11.6%.
`COC(=O)C1CCCCC1C(=O)N1CCc2ccccc2C1CN1C(=O)c2ccccc2C1=O` (stereo not given): the inhibition (at 50 µM) is 6.8% (inactive) and the inhibition (inhibition, at 5 µM) was determined as 3.3%.
The like results for `Cc1ccc(S(=O)(=O)NNc2nc(N3CC(O)CC3C(=O)O)nc3ccccc23)cc1` (stereo not given) were, in that order, -0.9% (inactive) and -1.1%.
For the compound `O=C(O)C1CCCCC1C(=O)N1CCc2ccccc2[C@H]1C(=O)NCCc1ccccc1` (stereo not given in full), the inhibition by setting is: (at 50 µM) -3.7% (inactive); (inhibition, at 5 µM) -5.5%.
The like results for `O=C(O)[C@H]1CCCC[C@H]1C(=O)NC(CN1C(=O)c2ccccc2C1=O)c1ccccc1` (stereo not given in full) were, in that order, 0.3% (inactive) and 0.3%.
In the same order, the values of `O=C(O)C1CCCCC1C(=O)N1CCc2ccccc2C1CN1C(=O)c2ccccc2S1(=O)=O` (stereo not given) are 68.1% and 18.5%.
The like results for `Cc1cc(C)c(S(=O)(=O)Nc2nc(C(C(=O)OC(C)C)C(=O)C(F)(F)F)nc3ccccc23)c(C)c1` (stereo not given) were, in that order, 1.9% (inactive) and -4.5%.
Consider `O=C(O)c1ccccc1C(=O)NC[C@@H]1c2ccccc2CCN1C(=O)[C@@H]1CCCC[C@@H]1C(=O)O`, for which the inhibition by setting is: (at 50 µM) 9.5% (inactive); (inhibition, at 5 µM) 0.9%.
As to `O=C(NCCCN1CCOCC1)c1ccccc1C(=O)NC[C@@H]1c2ccccc2CCN1C(=O)C1CCCCC1C(=O)O` (stereo not given in full), the inhibition (at 50 µM) was 43.8% and the inhibition (inhibition, at 5 µM) stood at 6.9%.
As for `CC(C)CNc1nc(NS(=O)(=O)c2ccccc2)c2ccccc2n1`, the inhibition reads like this: (at 50 µM) 3.3% (inactive); (inhibition, at 5 µM) 1%.
In the same order, the values of `O=C(NCCO)c1ccccc1C(=O)NC[C@@H]1c2ccccc2CCN1C(=O)C1CCCCC1C(=O)O` (stereo not given in full) are 32.1% and 7.5%.
In the same order, the values of `O=C(O)C1CCCCC1C(=O)N1CCc2ccccc2C1CN1C(=O)[C@H]2CCCC[C@H]2C1=O` (stereo not given in full) are 65.5% and 19.1%.
As to `O=C(O)[C@H]1CCCC[C@H]1C(=O)N1CCC2=C(CCCC2)C1CN1C(=O)c2ccccc2C1=O` (stereo not given in full), the inhibition (inhibition, at 5 µM) is 12.5% and -3.6%.
For `COc1ccccc1CCNC(=O)[C@@H]1c2ccccc2CCN1C(=O)C1CCCCC1C(=O)O` (stereo not given in full), the inhibition is -4.2% (inactive) and -2.2% (inactive) (at 50 µM); -12.8% and -7.2% (inhibition, at 5 µM).
Take `Cc1ccc(S(=O)(=O)NC(=O)[C@@H]2c3ccccc3CCN2C(=O)[C@@H]2CCCC[C@@H]2C(=O)O)cc1`: the inhibition (inhibition, at 5 µM) is 0.2% and -3.9%.
In the case of `O=C(O)CC(=O)N1CCc2ccccc2C1CN1C(=O)c2ccccc2C1=O` (stereo not given), the inhibition by setting is: (at 50 µM) 2.1% (inactive); (inhibition, at 5 µM) -2.4%.
With `COc1ccc(CCN=C2C=C(NS(=O)(=O)c3c(C)cc(C)cc3C)c3ccccc3C2=O)cc1`, the inhibition reads like this: (at 50 µM) 8% (inactive); (inhibition, at 5 µM) 0%.
Consider `O=C(O)C1CCCCC1C(=O)N1CCc2ccccc2C1CN1C(=O)Cc2ccccc2C1=O` (stereo not given), for which the inhibition (at 50 µM) was 77% and the inhibition (inhibition, at 5 µM) is 36.6%.
The like results for `C=CC(=O)NC[C@@H]1c2ccccc2CCN1C(=O)[C@@H]1CCCC[C@@H]1C(=O)O` were, in that order, 1.1% (inactive) and -5.2%.
With `O=C(O)CCC(=O)N1CCc2ccccc2C1CN1C(=O)c2ccccc2C1=O` (stereo not given), the inhibition (at 50 µM) is 11.4% (inactive) and the inhibition (inhibition, at 5 µM) is -2.3%.
Take `O=C(O)/C=C\C(=O)N1CCc2ccccc2C1CN1C(=O)c2ccccc2C1=O` (stereo not given): the inhibition by setting is: (at 50 µM) 21.5%; (inhibition, at 5 µM) 1.1%.
The like results for `Cc1cc(C)c(S(=O)(=O)Nc2cc(C(C(=O)OCc3ccccc3)C(=O)OCc3ccccc3)c(O)c3ccccc23)c(C)c1` were, in that order, 7.1% (inactive) and 4.69%.
In the case of `O=C(O)[C@H]1CCCC[C@H]1C(=O)N1CCc2ccccc2[C@H]1CNS(=O)(=O)c1ccc([N+](=O)[O-])cc1`, the inhibition (at 50 µM) was 26.7% and the inhibition (inhibition, at 5 µM) is 4%.
The like results for `O=C(NC[C@@H]1c2ccccc2CCN1C(=O)[C@@H]1CCCC[C@@H]1C(=O)O)OCC1c2ccccc2-c2ccccc21` were, in that order, 3.6% (inactive) and 5%.
On to `O=C1c2ccccc2C(=O)N1CC1=NCCc2ccccc21`, for which the inhibition runs as follows: (at 50 µM) -0.2% (inactive); (inhibition, at 5 µM) 1.1%.
In the same order, the values of `O=C1c2ccccc2C(=O)N1C[C@@H]1c2ccccc2CCN1C(=O)C1CCCCC1` are 2.1% (inactive) and -0.3%.
`Cc1ccc(S(=O)(=O)NC2=CC(=N[C@@H](C)C(=O)OC(C)(C)C)C(=O)c3ccccc32)c(C)c1`: the inhibition (at 50 µM) was 10.5% (inactive) and the inhibition (inhibition, at 5 µM) is -5.37%.
In the same order, the values of `O=C(NC[C@@H]1c2ccccc2CCN1C(=O)[C@@H]1CCCC[C@@H]1C(=O)O)c1ccc(CCl)cc1` are 22.7% and -1%.
As for `Cc1cc(C)c(S(=O)(=O)Nc2ncnc3ccccc23)c(C)c1`, the inhibition runs as follows: (at 50 µM) 1.5% (inactive); (inhibition, at 5 µM) -0.6%.
Consider `O=C(O)c1ccccc1C(=O)N1CCc2ccccc2C1CN1C(=O)c2ccccc2C1=O` (stereo not given), for which the inhibition is 9.9% (inactive) (at 50 µM) and 1.9% (inhibition, at 5 µM).
As to `O=C(O)[C@H]1CCCC[C@H]1C(=O)N1CCc2ccccc2[C@H]1CNc1nc(Cl)nc2ccccc12`, the inhibition (at 50 µM) was 3.7% (inactive) and the inhibition (inhibition, at 5 µM) was -1.3%.
As to `Cc1cc(C)c(S(=O)(=O)Nc2nc(NCCO)nc3ccccc23)c(C)c1`, the inhibition (at 50 µM) is 6.8% (inactive) and the inhibition (inhibition, at 5 µM) was determined as 3.6%.
`Cc1ccc(S(=O)(=O)NNc2nc(C(C(=O)OC(C)C)C(=O)C(F)(F)F)nc3ccccc23)cc1` (stereo not given): the inhibition by setting is: (at 50 µM) 28.3%; (inhibition, at 5 µM) 4.9%.
`Cc1ccc(S(=O)(=O)NNc2nc(NCC(N)=O)nc3ccccc23)cc1`: the inhibition is -9.9% (inactive) (at 50 µM) and -3.5% (inhibition, at 5 µM).
The like results for `Cc1cc(C)c(S(=O)(=O)Nc2cc(C(C(=O)OC(C)C)C(=O)C(F)(F)F)c(O)c3ccccc23)c(C)c1` (stereo not given) were, in that order, 105% and 79.7%.
`CCOC(=O)C(C(=O)OCC)c1cc(CNS(=O)(=O)c2ccc(C)cc2C)c2ccccc2n1`: the inhibition was 4.8% (inactive) (at 50 µM) and 3.9% (inhibition, at 5 µM).
The like results for `O=C(O)[C@H]1CCCC[C@H]1C(=O)N1CCc2ccccc2[C@H]1CNS(=O)(=O)c1ccccc1` were, in that order, 12.9% (inactive) and -3.1%.
As to `O=C(O)C1CCCCC1C(=O)N1CCc2ccccc2C1c1ccccc1` (stereo not given), the inhibition is, setting by setting: (at 50 µM) 3.2% (inactive); (inhibition, at 5 µM) -2%.
`COC(=O)CNc1nc(NS(=O)(=O)c2c(C)cc(C)cc2C)c2ccccc2n1`: the inhibition reads like this: (at 50 µM) 8.5% (inactive); (inhibition, at 5 µM) 1.1%.
In the case of `O=C(NCCc1ccccc1)c1ccccc1C(=O)NC[C@@H]1c2ccccc2CCN1C(=O)C1CCCCC1C(=O)O` (stereo not given in full), the inhibition runs as follows: (at 50 µM) 47.1%; (inhibition, at 5 µM) 3.3%.
Consider `O=C1c2ccccc2C(=O)N1CC1c2ccccc2CCN1C(=O)Cc1ccccc1` (stereo not given), for which the inhibition (at 50 µM) is 3.5% (inactive) and the inhibition (inhibition, at 5 µM) was 3.1%.
As for `NC(=O)[C@H]1CCCC[C@H]1C(=O)N1CCc2ccccc2[C@H]1CN1C(=O)c2ccccc2C1=O`, the inhibition is 36.7% (at 50 µM) and 5.6% (inhibition, at 5 µM).
In the same order, the values of `Cc1ccccc1S(=O)(=O)Nc1cc(C(C(=O)OC(C)C)C(=O)C(F)(F)F)c(O)c2ccccc12` (stereo not given) are 86.4% and 49.5%.
`O=C(NC[C@@H]1c2ccccc2CCN1C(=O)[C@@H]1CCCC[C@@H]1C(=O)O)c1ccccc1`: the inhibition was -3.5% (inactive) (at 50 µM) and 1.5% (inhibition, at 5 µM).
Take `O=C(NC[C@@H]1c2ccccc2CCN1C(=O)[C@@H]1CCCC[C@@H]1C(=O)O)c1ccc(CN2CCOCC2)cc1`: the inhibition runs as follows: (at 50 µM) 24.9%; (inhibition, at 5 µM) -1.2%.

The record behind these values is PubChem BioAssay AID651876 (Broad Institute, 2012).
